Data from paper PMC12744601 (Infection and Drug Resistance, 2025).
Values after ≈ are worked out from the molar mass of the structure shown.

Tested on: daptomycin-non-susceptible VRE strain (clinical DRE isolate)
Assay: Minimum inhibitory concentration
Type: cell-based, Enterococcus faecium
How it was run: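 Clinical daptomycin-non-susceptible VRE isolate from a bloodstream infection. Species identified by VITEK 2. […] Fosfomycin MIC by agar dilution and ceftaroline MIC by broth microdilution. Breakpoints per CLSI.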

Structure (SMILES)	MIC (Enterococcus, VRE) [µg/mL]	other results
CCO/N=C(\C(=O)N[C@@H]1C(=O)N2C(C(=O)[O-])=C(Sc3nc(-c4cc[n+](C)cc4)cs3)CS[C@H]12)c1nsc(N)n1 [Ceftaroline, ceftaroline]	> 8	–
CCCCCCCCCC(=O)N[C@@H](Cc1c[nH]c2ccccc12)C(=O)N[C@H](CC(N)=O)C(=O)N[C@@H](CC(=O)O)C(=O)N[C@@H]1C(=O)NCC(=O)N[C@@H](CCCN)C(=O)N[C@@H](CC(=O)O)C(=O)N[C@H](C)C(=O)N[C@@H](CC(=O)O)C(=O)NCC(=O)N[C@H](CO)C(=O)N[C@@H]([C@H](C)CC(=O)O)C(=O)N[C@@H](CC(=O)c2ccccc2N)C(=O)O[C@@H]1C [Daptomycin, daptomycin]	–	MIC (broth microdilution, cation-adjusted Mueller-Hinton broth supplemented with 50 mg/mL calcium, clinical DRE isolate): 8 µg/mL (≈ 4.94 µM)
C[C@@H]1O[C@@H]1P(=O)(O)O [Fosfomycin, fosfomycin]	128 (≈ 927 µM)	–
CN[C@H](CC(C)C)C(=O)N[C@H]1C(=O)N[C@@H](CC(N)=O)C(=O)N[C@H]2C(=O)N[C@H]3C(=O)N[C@H](C(=O)N[C@H](C(=O)O)c4cc(O)cc(O)c4-c4cc3ccc4O)[C@H](O)c3ccc(c(Cl)c3)Oc3cc2cc(c3O[C@@H]2O[C@H](CO)[C@@H](O)[C@H](O)[C@H]2O[C@H]2C[C@](C)(N)[C@H](O)[C@H](C)O2)Oc2ccc(cc2Cl)[C@H]1O [vancomycin]	–	MIC (Sensititre GPN3F system, clinical DRE isolate): > 128 µg/mL
